Laboratory results published in ChEMBL document CHEMBL5335797, “Design, Synthesis, and Evaluation of New 1H-Benzo[d]imidazole Based PqsR Inhibitors as Adjuvant Therapy for Pseudomonas aeruginosa Infections” (J Med Chem, 2024).
Values belong to the molecule of their own block, whether it stands above or below them. The source made the active and inactive calls. The rule behind the calls is not given here.

Key:
Pseudomonas aeruginosa [1] = test: Inhibition of Pseudomonas aeruginosa pqsA-lux complex expressed in Pseudomonas aeruginosa PAO1-L at 10 uM by bioluminescent reporter assay
Outline: (§1)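 Reporter strains PAO1-L and PA14 carrying chromosomal mCTX::PpqsA-lux, grown in LB at 37 °C. Inhibition read as reduced luminescence. Single-point screen at 10 μM from 10 mM DMSO stock; dose–response curves in both strains; mean ± SD, n = 2.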

Pseudomonas aeruginosa [2] = test: Inhibition of Pseudomonas aeruginosa pqsA-lux complex expressed in Pseudomonas aeruginosa PA14 at 10 uM by bioluminescent reporter assay; outline: as §1
[3] = molecular target: T1, Transcriptional regulator MvfR (Pseudomonas aeruginosa PA14) (UniProt A0A072ZLE6); test: Antagonist activity at PqsR in wild-type Pseudomonas aeruginosa PAO1-L assessed as inhibition of pyocyanin level at 3 times IC50 incubated for 16 hrs by absorbance based assay relative to control; conditions: filed as antagonist
T1 sequence (whole entry): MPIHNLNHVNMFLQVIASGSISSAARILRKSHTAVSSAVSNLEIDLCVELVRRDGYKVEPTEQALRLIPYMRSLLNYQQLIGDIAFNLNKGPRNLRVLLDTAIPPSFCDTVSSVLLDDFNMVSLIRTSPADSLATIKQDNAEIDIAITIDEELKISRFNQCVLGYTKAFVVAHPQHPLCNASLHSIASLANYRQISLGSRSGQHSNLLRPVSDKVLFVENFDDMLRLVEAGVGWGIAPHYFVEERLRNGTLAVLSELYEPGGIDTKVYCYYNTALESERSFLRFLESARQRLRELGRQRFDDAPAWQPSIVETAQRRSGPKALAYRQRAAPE

[4] = Inhibition of Pseudomonas aeruginosa pqsA-lux complex expressed in Pseudomonas aeruginosa PA14 by bioluminescent reporter assay; outline: as §1
Pseudomonas aeruginosa [5] = test: Inhibition of biofilm formation in Pseudomonas aeruginosa PAO1-L at 10 uM incubated for 6 to 24 hrs by SYTO9/PI staining based confocal laser scanning microscopy; type: functional, organism-based; conditions: time 6-24 hrs
Outline: (§2)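 PAO1-L biofilms grown on glass coverslips in a rolling bioreactor (20 rpm) in FAB 10 mM glucose, inoculated at OD600 0.01, 30 °C for 24 h with 10 μM compound from the start. Then PBS wash and 6 or 24 h in fresh medium with 60 μg/mL ciprofloxacin, 20 μM compound, or both. LIVE/DEAD BacLight staining, CLSM; live/dead ratios against untreated.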

[6] = molecular target: T1, Transcriptional regulator MvfR (Pseudomonas aeruginosa PA14); test: Antagonist activity at PqsR in wild-type Pseudomonas aeruginosa PAO1-L assessed as reduction in HHQ level at 0.2 uM by LCMS/MS analysis; conditions: filed as antagonist
[7] = molecular target: T1, Transcriptional regulator MvfR (Pseudomonas aeruginosa PA14); test: Antagonist activity at PqsR in wild-type Pseudomonas aeruginosa PAO1-L assessed as inhibition of pyocyanin level at 200 nM incubated for 16 hrs by absorbance based assay; conditions: filed as antagonist
[8] = molecular target: T1, Transcriptional regulator MvfR (Pseudomonas aeruginosa PA14); test: Antagonist activity at PqsR in Pseudomonas aeruginosa IPCD48 clinical isolate assessed as reduction in PQS level at 0.2 uM by LCMS/MS analysis; conditions: filed as antagonist
Pseudomonas aeruginosa [9] = test: Potentiation of Tobramycin-induced antibiofilm activity in Pseudomonas aeruginosa PAO1-L at 1 uM preincubated for 16 hrs followed by tobramycin addition measured for 2 to 6 hrs by PI staining based confocal laser scanning microscopy; type: functional, organism-based; conditions: time 18-22 hrs
Outline: (§3)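 GFP-tagged strain (pMMG) grown in RPMI-1640 with 20 mM glucose and 2 μM FeCl3. Seeded at OD600 0.01 on glass coverslips, static 1.5 h at 37 °C. Compound added at 1 μM, then shaken at 60 rpm and 37 °C for 16 h. Tobramycin 100 μg/mL plus propidium iodide 2 μM for a further 2 or 6 h. CLSM, 5 random z-stacks per coverslip.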

[10] = molecular target: T1, Transcriptional regulator MvfR (Pseudomonas aeruginosa PA14); test: Antagonist activity at PqsR in wild-type Pseudomonas aeruginosa PA14 assessed as reduction in HQNO level at 0.2 uM by LCMS/MS analysis relative to control; design: scale not given: the % may be the effect or the level left
[11] = molecular target: T1, Transcriptional regulator MvfR (Pseudomonas aeruginosa PA14); test: Antagonist activity at PqsR in Pseudomonas aeruginosa IPCD1331 clinical isolate assessed as reduction in HHQ level at 0.2 uM by LCMS/MS analysis
[12] = molecular target: T1, Transcriptional regulator MvfR (Pseudomonas aeruginosa PA14); test: Antagonist activity at PqsR in Pseudomonas aeruginosa IPCD1350 clinical isolate assessed as reduction in HQNO level at 0.2 uM by LCMS/MS analysis relative to control; design: scale not given: the % may be the effect or the level left
Pseudomonas aeruginosa [13] = test: Potentiation of Ciprofloxacin-induced antibiofilm activity in Pseudomonas aeruginosa PAO1-L at 10 uM incubated for 6 to 24 hrs by SYTO9/PI staining based confocal laser scanning microscopy; type: functional, organism-based; conditions: time 6-24 hrs; outline: as §2
[14] = molecular target: T1, Transcriptional regulator MvfR (Pseudomonas aeruginosa PA14); test: Antagonist activity at PqsR in Pseudomonas aeruginosa IPCD48 clinical isolate assessed as reduction in HHQ level at 0.2 uM by LCMS/MS analysis; conditions: filed as antagonist
[15] = molecular target: T1, Transcriptional regulator MvfR (Pseudomonas aeruginosa PA14); test: Antagonist activity at PqsR in wild-type Pseudomonas aeruginosa PA14 assessed as reduction in PQS level at 0.2 uM by LCMS/MS analysis; conditions: filed as antagonist
[16] = molecular target: T1, Transcriptional regulator MvfR (Pseudomonas aeruginosa PA14); test: Antagonist activity at PqsR in Pseudomonas aeruginosa IPCD48 clinical isolate assessed as inhibition of pyocyanin level at 200 nM incubated for 16 hrs by absorbance based assay; conditions: filed as antagonist
[17] = molecular target: T1, Transcriptional regulator MvfR (Pseudomonas aeruginosa PA14); test: Antagonist activity at PqsR in Pseudomonas aeruginosa IPCD48 clinical isolate assessed as reduction in HQNO level at 0.2 uM by LCMS/MS analysis relative to control; design: scale not given: the % may be the effect or the level left
[18] = molecular target: T1, Transcriptional regulator MvfR (Pseudomonas aeruginosa PA14); test: Antagonist activity at PqsR in wild-type Pseudomonas aeruginosa PA14 assessed as reduction in HHQ level at 0.2 uM by LCMS/MS analysis; conditions: filed as antagonist
[19] = molecular target: T1, Transcriptional regulator MvfR (Pseudomonas aeruginosa PA14); test: Antagonist activity at PqsR in wild-type Pseudomonas aeruginosa PA14 assessed as inhibition of pyocyanin level at 200 nM incubated for 16 hrs by absorbance based assay; conditions: filed as antagonist
A549 = test: Cytotoxicity against human A549 cells assessed as cell viability upto 100 uM incubated for 24 hrs by resazurin reduction assay; type: toxicity, cell-based; conditions: a549, 24 h
Outline: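 A549 cells in DMEM with 10% FBS and 1% PSN, seeded at 1 × 10^4 cells/well. Compound at 1, 50 and 100 μM in sextuplicate, 24 h at 37 °C and 5% CO2. Vehicle control 1% DMSO; positive control 100 μM K2Cr2O7. Alamar blue added for 4–6 h, fluorescence read at ex 510/em 590 nm, normalized to DMSO.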

[20] = molecular target: T1, Transcriptional regulator MvfR (Pseudomonas aeruginosa PA14); test: Antagonist activity at PqsR in Pseudomonas aeruginosa IPCD1451 clinical isolate assessed as reduction in HQNO level at 0.2 uM by LCMS/MS analysis
[21] = molecular target: T1, Transcriptional regulator MvfR (Pseudomonas aeruginosa PA14); test: Antagonist activity at PqsR in Pseudomonas aeruginosa IPCD1451 clinical isolate assessed as inhibition of pyocyanin level at 200 nM incubated for 16 hrs by absorbance based assay
[22] = molecular target: T1, Transcriptional regulator MvfR (Pseudomonas aeruginosa PA14); test: Antagonist activity at PqsR in Pseudomonas aeruginosa LESB58 clinical isolate assessed as reduction in HQNO level at 0.2 uM by LCMS/MS analysis relative to control; design: scale not given: the % may be the effect or the level left
[23] = molecular target: T1, Transcriptional regulator MvfR (Pseudomonas aeruginosa PA14); test: Antagonist activity at PqsR in Pseudomonas aeruginosa IPCD1331 clinical isolate assessed as reduction in HQNO level at 0.2 uM by LCMS/MS analysis relative to control; design: scale not given: the % may be the effect or the level left
[24] = molecular target: T1, Transcriptional regulator MvfR (Pseudomonas aeruginosa PA14); test: Antagonist activity at PqsR in Pseudomonas aeruginosa IPCD1331 clinical isolate assessed as reduction in PQS level at 0.2 uM by LCMS/MS analysis
[25] = molecular target: T1, Transcriptional regulator MvfR (Pseudomonas aeruginosa PA14); test: Antagonist activity at PqsR in Pseudomonas aeruginosa IPCD1331 clinical isolate assessed as inhibition of pyocyanin level at 200 nM incubated for 16 hrs by absorbance based assay; conditions: filed as antagonist
[26] = molecular target: T1, Transcriptional regulator MvfR (Pseudomonas aeruginosa PA14); test: Antagonist activity at PqsR in Pseudomonas aeruginosa LESB58 clinical isolate assessed as inhibition of pyocyanin level at 200 nM incubated for 16 hrs by absorbance based assay; conditions: filed as antagonist
[27] = molecular target: T1, Transcriptional regulator MvfR (Pseudomonas aeruginosa PA14); test: Antagonist activity at PqsR in wild-type Pseudomonas aeruginosa PAO1-L assessed as reduction in PQS level at 0.2 uM by LCMS/MS analysis; conditions: filed as antagonist
[28] = molecular target: T1, Transcriptional regulator MvfR (Pseudomonas aeruginosa PA14); test: Antagonist activity at PqsR in wild-type Pseudomonas aeruginosa PAO1-L assessed as reduction in HQNO level at 0.2 uM by LCMS/MS analysis relative to control; design: scale not given: the % may be the effect or the level left
[29] = molecular target: T1, Transcriptional regulator MvfR (Pseudomonas aeruginosa PA14); test: Antagonist activity at PqsR in Pseudomonas aeruginosa IPCD1350 clinical isolate assessed as inhibition of pyocyanin level at 200 nM incubated for 16 hrs by absorbance based assay; conditions: filed as antagonist
[30] = molecular target: T1, Transcriptional regulator MvfR (Pseudomonas aeruginosa PA14); test: Antagonist activity at PqsR in Pseudomonas aeruginosa LESB58 clinical isolate assessed as reduction in AQ level at 0.2 uM by LCMS/MS analysis; conditions: filed as antagonist
Pseudomonas aeruginosa [31] = test: Inhibition of biofilm formation in GFP-labeled Pseudomonas aeruginosa PAO1-L at 1 uM incubated for 16 hrs by PI staining based confocal laser scanning microscopy; type: functional, organism-based; outline: as §3
[32] = Inhibition of Pseudomonas aeruginosa pqsA-lux complex expressed in Pseudomonas aeruginosa PAO1-L by bioluminescent reporter assay; outline: as §1

Structure (SMILES): N#CCc1ccc(OCC(O)CNc2nc3ccc(Cl)cc3o2)cc1 (stereo not given)
inhibition (Pseudomonas aeruginosa [1]): inactive
inhibition (Pseudomonas aeruginosa [2]): inactive

Structure (SMILES): CCn1c(NCC(O)COc2ccc(CC#N)cc2)nc2ccc(Cl)cc21 (stereo not given)
inhibition [3]: > 50%

Structure (SMILES): N#CCc1ccc(OCC(O)CNc2nc3ccc(Cl)cc3n2C2CC2)cc1 (stereo not given)
inhibition [3]: > 50%

Structure (SMILES): CC(C)n1c(NCC(O)COc2ccc(CC#N)c(F)c2)nc2ccc(Cl)cc21 (stereo not given)
inhibition [3]: > 50%

Structure (SMILES): CN1CCC(n2c(NCC(O)COc3ccc(CC#N)cc3)nc3ccc(Cl)cc32)CC1 (stereo not given)
IC50 [4]: Not Active
IC50 [32]: Not Active

The next lines start with results.

IC50 [4]: Not Active
Structure (SMILES): N#CCc1ccc(OCC(O)CNc2nc3ccc(Cl)cc3n2CCOCc2ccccc2)cc1 (stereo not given)

Activity [6]: Active
inhibition [7]: Active
Activity [8]: Active
Activity [10]: 20%
Activity [11]: inactive
Activity [12]: 20%
Activity [14]: Active
Activity [15]: Active
inhibition [16]: Active
Activity [17]: 20%
Activity [18]: Active
inhibition [19]: Active
Activity [20]: inactive
inhibition [21]: inactive
Activity [22]: 20%
Activity [23]: 20%
Activity [24]: inactive
inhibition [25]: Active
inhibition [26]: Active
Activity [27]: Active
Activity [28]: 20%
inhibition [29]: Active
Activity [30]: Active
Structure (SMILES): CC(C)n1c(NCC(O)COc2ccc(CC#N)cc2)nc2ccc(Cl)cc21 (stereo not given)
inhibition (Pseudomonas aeruginosa [5]): inactive
Activity (Pseudomonas aeruginosa [9]): Active
Activity (Pseudomonas aeruginosa [13]): Active
Activity (A549): Non-Toxic
inhibition (Pseudomonas aeruginosa [31]): inactive

inhibition (Pseudomonas aeruginosa [1]): inactive
inhibition (Pseudomonas aeruginosa [2]): inactive
Structure (SMILES): N#CCc1ccc(OCC(O)CNc2nc3ccc(Cl)cc3s2)cc1 (stereo not given)

IC50 [4]: Not Active
IC50 [32]: Not Active
Structure (SMILES): Cn1c(NCC(O)COc2ccc(CC#N)cc2)nc2cc(Cl)c(Cl)cc21 (stereo not given)
